# Measurements taken from ChEMBL document CHEMBL4145657 (J Med Chem, 2018).
# The source made the active and inactive calls. The calls are words filed in the database; no cut-off is given here.
# Columns and labels:
# [1] = target: Mu-type opioid receptor (Homo sapiens) (UniProt P35372); assay: Agonist activity at human mu opioid receptor expressed in CHO cell membranes at 10 uM incubated for 60 mins by [35S]GTPgammaS binding assay; type: functional
# Summary of the method: (§1)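 CHO cell membranes expressing human κ (20 µg), µ (10 µg) or δ (7 µg) opioid receptor. Test compound at 10 µM final, with 10 µM GDP and 0.1 nM [35S]GTPγS in HEPES pH 7.4 buffer containing NaCl, MgCl2, EDTA, DTT and BSA. Incubated 60 min at 22 °C with shaking, then filtered and counted. Nonspecific binding defined with 10 µM unlabeled GTPγS.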
# [2] = target: Kappa-type opioid receptor (Homo sapiens) (UniProt P41145); assay: Agonist activity at human kappa opioid receptor expressed in CHO cell membranes at 10 uM incubated for 60 mins by [35S]GTPgammaS binding assay; type: functional; summary of the method: as §1
# [3] = target: Delta-type opioid receptor (Homo sapiens) (UniProt P41143); assay: Agonist activity at human delta opioid receptor expressed in CHO cell membranes at 10 uM incubated for 60 mins by [35S]GTPgammaS binding assay; type: functional; summary of the method: as §1
# [4] = target: Delta-type opioid receptor (Homo sapiens) (UniProt P41143); settings: CHO
# [5] = Clearance in Sprague-Dawley rat plasma at 5 mg/kg, sc measured after 1 to 168 hrs post dose by LC/MS-MS method; type: ADME, organism-based
# Summary of the method: (§2)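 Male Sprague Dawley rats, 10 weeks old, single subcutaneous 5 mg/kg dose at 1 mL/kg. Three rats per timepoint were killed by CO2 at 1, 4, 24, 72 and 168 h. Cardiac blood went into K3EDTA and was spun to plasma. Brains were homogenized 1:5 in 50:50 ethanol:water. Methanol precipitation used buspirone as internal standard. Analysis was by LC/MS-MS on C8 reverse phase. Parameters were taken from the apparent terminal elimination phase.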
# [6] = Half life in Sprague-Dawley rat plasma at 5 mg/kg, sc measured after 1 to 168 hrs post dose by LC/MS-MS method; type: ADME, organism-based; settings: in vivo
# Summary of the method: as §2, with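 “mL/kg.” for “mL/kg. Three rats per timepoint were killed by CO2 at 1, 4, 24, 72 and 168 h.”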
# [7] = target: Mu-type opioid receptor (Homo sapiens) (UniProt P35372); settings: CHO
# [8] = rat, in vivo, sc, 5 mg/kg
# Mu-type opioid receptor (Homo sapiens), sequence (P35372 whole entry): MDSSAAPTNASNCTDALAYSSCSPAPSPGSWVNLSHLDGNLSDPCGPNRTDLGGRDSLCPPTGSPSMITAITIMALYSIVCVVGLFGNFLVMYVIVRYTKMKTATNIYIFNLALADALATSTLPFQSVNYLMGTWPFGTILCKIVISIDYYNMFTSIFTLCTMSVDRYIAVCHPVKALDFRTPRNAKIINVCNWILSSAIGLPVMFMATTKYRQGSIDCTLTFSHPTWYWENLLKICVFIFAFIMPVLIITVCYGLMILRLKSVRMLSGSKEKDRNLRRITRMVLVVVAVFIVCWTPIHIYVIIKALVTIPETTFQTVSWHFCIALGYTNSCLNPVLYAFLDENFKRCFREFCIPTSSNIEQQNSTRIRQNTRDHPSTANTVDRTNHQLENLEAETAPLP
# Kappa-type opioid receptor (Homo sapiens), sequence (P41145 whole entry): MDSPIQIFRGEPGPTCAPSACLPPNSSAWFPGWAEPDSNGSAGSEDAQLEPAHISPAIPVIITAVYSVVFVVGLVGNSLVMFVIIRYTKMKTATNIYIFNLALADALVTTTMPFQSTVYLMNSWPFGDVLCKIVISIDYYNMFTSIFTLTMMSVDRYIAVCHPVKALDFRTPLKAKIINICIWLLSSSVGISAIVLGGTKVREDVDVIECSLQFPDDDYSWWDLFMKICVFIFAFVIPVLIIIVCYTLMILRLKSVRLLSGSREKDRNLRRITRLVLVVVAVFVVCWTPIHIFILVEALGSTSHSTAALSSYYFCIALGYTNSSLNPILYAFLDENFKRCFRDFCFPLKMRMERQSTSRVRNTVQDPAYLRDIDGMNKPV
# Delta-type opioid receptor (Homo sapiens), sequence (P41143 whole entry): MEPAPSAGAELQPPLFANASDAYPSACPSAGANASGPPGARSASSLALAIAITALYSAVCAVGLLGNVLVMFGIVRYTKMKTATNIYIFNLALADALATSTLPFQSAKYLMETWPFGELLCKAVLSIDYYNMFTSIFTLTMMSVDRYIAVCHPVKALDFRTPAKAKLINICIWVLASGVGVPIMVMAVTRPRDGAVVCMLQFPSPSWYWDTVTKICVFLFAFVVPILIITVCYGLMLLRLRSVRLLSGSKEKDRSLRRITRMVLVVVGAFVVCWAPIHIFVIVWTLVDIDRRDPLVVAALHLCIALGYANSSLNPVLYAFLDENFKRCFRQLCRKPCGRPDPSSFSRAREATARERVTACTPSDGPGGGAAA
Activity [1],Activity [2],Activity [3],Ke [4],Structure (SMILES),CL/F [5],t1/2 [6],Ke [7],Tmax [8]
inactive,inactive,inactive,–,O=C(NCCC1CCCCC1)[C@H]1Cc2ccc(O)cc2CN1,–,–,–,–
inactive,inactive,inactive,–,O=C(N[C@H](CC1CCCCC1)C1CC1)[C@H]1Cc2ccc(O)cc2CN1,–,–,–,–
inactive,inactive,inactive,–,CC(C)[C@@H](CC1CCCCCC1)NC(=O)[C@H]1Cc2ccc(O)cc2CN1,–,–,–,–
inactive,inactive,inactive,> 3000 nM,CC(C)[C@H](CC1CCCCC1)NC(=O)[C@H]1Cc2ccc(O)cc2CN1,–,–,–,–
inactive,inactive,inactive,–,CC(C)[C@@H](CC1CCC1)NC(=O)[C@H]1Cc2ccc(O)cc2CN1,–,–,–,–
inactive,inactive,inactive,–,CC(C)[C@@H](CC1CCCCC1)NC(=O)[C@H]1Cc2ccc(F)cc2CN1,–,–,–,–
inactive,inactive,inactive,–,O=C(N[C@H](CC1CCCC1)C1CC1)[C@H]1Cc2ccc(O)cc2CN1,–,–,–,–
inactive,inactive,inactive,–,CC(C)[C@@H](CC1CCCC1)NC(=O)[C@H]1Cc2ccc(C(N)=O)cc2CN1,–,–,–,–
inactive,inactive,inactive,–,O=C(N[C@H](CC1CCCCC1)c1ccccc1)[C@H]1Cc2ccc(O)cc2CN1,–,–,–,–
inactive,inactive,inactive,–,CC(C)[C@@H](CC1CCCC1)NC(=O)[C@@]1(C)Cc2ccc(O)cc2CN1,–,–,–,–
inactive,inactive,inactive,–,COc1ccc2c(c1)CN[C@@H](C(=O)N[C@H](CC1CCCCC1)C(C)C)C2,–,–,–,–

# Continued, molecule first:
Structure (SMILES),Activity [1],Activity [2],Activity [3],Ke [4],CL/F [5],t1/2 [6],Ke [7],Tmax [8]
CC(C)[C@@H](CC1CCCCC1)NC(=O)[C@@H]1Cc2ccc(O)cc2CN1,inactive,inactive,inactive,> 3000 nM,–,–,–,–
CC1CCC(C[C@@H](NC(=O)[C@H]2Cc3ccc(O)cc3CN2)C(C)C)CC1 (some centres undefined),inactive,inactive,inactive,–,–,–,–,–
CC(C)[C@@H](CC1CCCCC1)NC(=O)[C@H]1Cc2ccc(C(N)=O)cc2CN1,inactive,inactive,inactive,–,71.2 mL/min/kg,–,–,–
CC(C)[C@@H](CC1CCCCC1)NC(=O)[C@H]1Cc2ccccc2CN1,inactive,inactive,inactive,–,–,–,–,–
CC(C)[C@H](CC1CCCCC1)NC(=O)[C@@H]1Cc2ccc(O)cc2CN1,inactive,inactive,inactive,> 3000 nM,–,–,–,–
CC(C)[C@@H](CC1CCCCC1)NC(=O)[C@H]1Cc2ccc(O)cc2CN1C,inactive,inactive,inactive,–,–,–,–,–
CC(C)[C@@H](CN1CC[C@@](C)(c2cccc(O)c2)[C@@H](C)C1)NC(=O)[C@H]1Cc2ccc(O)cc2CN1 [JDTIC],–,–,–,–,–,28.4 h,–,–
CC(C)[C@@H](CC1CCCC1)NC(=O)[C@H]1Cc2ccc(O)cc2CN1,inactive,inactive,inactive,1570 nM,130 mL/min/kg,32.1 h,344 nM,–
CC(C)[C@@H](CC1CCCCC1)NC(=O)[C@H]1Cc2ccc(O)cc2CN1,inactive,inactive,inactive,–,98.6 mL/min/kg,34.2 h,–,1 h
